In publication PMC9494814 (Cell, 2022):
Where two headings read alike, the source gives them in different places.

How the values were obtained:
[1] = tested on: αIIbβ3 WT and αIIbβ3_N305T; format: binding; settings: Expi293F transfectants, L15 medium with 0.1% BSA
In short: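 Expi293F cells with α5 and αV knocked out, transiently co-transfected with αIIb plus β3 or β3_N305T; valproic acid (3 mM) and glucose (0.4%) added at 24 h. At 48 h, cells washed with EDTA-containing L-15/0.1% BSA, then plain assay medium. 10^6 cells/ml incubated with FITC-echistatin and varying test compound, 2 h at 22°C; unwashed flow cytometry. Probe Kd from titration against 5 nM AF647-MBC319.4 Fab. Compound Kd from nonlinear least-squares fits with integrin concentration as a parameter, with error propagation.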

αIIbβ3 WT = αIIbβ3 WT (Homo sapiens, UniProt P05106+P08514); assay: MBC319.4 Fab LIBS epitope exposure on αIIbβ3 WT transfectants; format: cell-based; settings: inhibitors at 100x Kd
In short: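 Cells transiently transfected with αIIbβ3 received valproic acid (3 mM final) and glucose (0.4%) at 24 h, and were washed at 48 h in EDTA-containing then plain L-15/0.1% BSA. Cells were incubated with 20 nM Alexa647-MBC319.4 Fab plus inhibitor (Kd from FITC-echistatin competition on WT transfectants) in L15/0.1% BSA, 22°C for 2 h. Read-out was unwashed flow cytometry.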

αIIbβ3_N305T = αIIbβ3_N305T (Homo sapiens, UniProt P05106+P08514, N331T); assay: MBC319.4 Fab LIBS epitope exposure on αIIbβ3_N305T transfectants; format: cell-based; settings: αIIbβ3 N305T transfectants, inhibitors at 100x Kd
In short: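 αIIbβ3_N305T transfectants of α5/αV-knockout Expi293F cells, harvested 48 h post-transfection and EDTA-washed. Incubated with 20 nM Alexa647-labelled MBC319.4 Fab and test compound in L-15 with 0.1% BSA, equilibrated 2 h at 22°C. Fab binding read by flow cytometry without washing, as MFI.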

[2] = molecular target: αIIbβ3 on washed human platelets (Homo sapiens, UniProt P05106+P08514); assay: Platelets LIBS exposure assay; format: cell-based
In short: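 Blood from drug-free healthy donors was taken into acid-citrate-dextrose. PRP was spun (140xg, 12 min), given PGE1 at 50 ng/ml, pelleted, washed in citrate-dextrose buffer pH 6.5 and resuspended in Tyrode's pH 7.4 with 1% BSA and 1 mM Ca²⁺/Mg²⁺. […] Read-out was unwashed flow cytometry MFI, over three days with two donors.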

[3] = tested on: clot retraction in human PRP; assay: Clot retraction in platelet-rich plasma; format: cell-based; settings: thrombin
In short: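 Citrated human PRP pre-incubated 20 min at RT with test compound or buffer (in Tyrode's buffer + 1% BSA) at several concentrations. Glass-tube clot retraction started with thrombin (7.5 U/ml stock) at 37°C and imaged every 15 min. Retraction = 1 − (clot area/whole reaction area). IC50 at 30 and 90 min from a three-parameter inhibitor-response fit. Three runs, PRP from three donors.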

[4] = 2012, cited from earlier work
αIIbβ3 = settings: patients with acute coronary syndrome ref Cox et al., 2000; cited from earlier work
αIIbβ3 headpiece [5] = molecular target: T1, αIIbβ3 headpiece (Homo sapiens, UniProt P05106+P08514); assay: Size-exclusion chromatography; format: biochemical; settings: 10 μM drug
In short: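 Superdex 200 column equilibrated with 10 µM test compound in HEPES-buffered saline containing either 1 mM Mg2+/1 mM Ca2+ or 2 mM Mn2+/0.2 mM Ca2+. αIIbβ3 headpiece (30 µg) pre-incubated 30 min at RT with 60 µM compound in matching buffer, then chromatographed. Hydrodynamic radius taken from elution. Two runs, or one, per compound; controls ≥3.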

αIIbβ3 headpiece [6] = molecular target: T1, αIIbβ3 headpiece; settings: soaked in Mg2+
In short: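 Closed αIIbβ3 headpiece–10E5 Fab crystals stabilised in 15% PEG 8000, 0.2 M ammonium sulfate, 0.1 M Tris-HCl pH 8.9, with glycerol raised in 5% steps to 15%. Compound (0.1-1 mM) added in the final 20% glycerol cryo step, with 1 mM MgCl2/1 mM CaCl2 or 2 mM MnCl2/0.2 mM CaCl2. Soaked 4 h, plunge-frozen in liquid N2. Synchrotron diffraction data collected, then structure refinement.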

WT αIIbβ3 = assay: Competition with FITC-echistatin binding to WT αIIbβ3 transfectant in serum; settings: 95% serum compared to 0.1% BSA
α5β1 = settings: ref Li et al., 2017; cited from earlier work

T1 sequence (P08514 32-488 limits assumed): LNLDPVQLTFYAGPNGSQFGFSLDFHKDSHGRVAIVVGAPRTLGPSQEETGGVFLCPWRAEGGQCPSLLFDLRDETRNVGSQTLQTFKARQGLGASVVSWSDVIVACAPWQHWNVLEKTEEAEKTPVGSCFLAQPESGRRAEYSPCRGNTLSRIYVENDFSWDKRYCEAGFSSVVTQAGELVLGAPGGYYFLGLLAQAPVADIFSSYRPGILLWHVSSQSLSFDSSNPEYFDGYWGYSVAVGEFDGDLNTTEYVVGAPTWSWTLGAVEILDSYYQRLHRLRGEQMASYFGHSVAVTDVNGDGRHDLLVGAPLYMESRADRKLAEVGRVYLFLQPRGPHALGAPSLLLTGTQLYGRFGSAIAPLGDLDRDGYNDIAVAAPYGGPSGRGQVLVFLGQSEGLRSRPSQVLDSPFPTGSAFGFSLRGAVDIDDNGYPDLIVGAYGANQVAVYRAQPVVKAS
T1 sequence (P05106 27-498 limits assumed): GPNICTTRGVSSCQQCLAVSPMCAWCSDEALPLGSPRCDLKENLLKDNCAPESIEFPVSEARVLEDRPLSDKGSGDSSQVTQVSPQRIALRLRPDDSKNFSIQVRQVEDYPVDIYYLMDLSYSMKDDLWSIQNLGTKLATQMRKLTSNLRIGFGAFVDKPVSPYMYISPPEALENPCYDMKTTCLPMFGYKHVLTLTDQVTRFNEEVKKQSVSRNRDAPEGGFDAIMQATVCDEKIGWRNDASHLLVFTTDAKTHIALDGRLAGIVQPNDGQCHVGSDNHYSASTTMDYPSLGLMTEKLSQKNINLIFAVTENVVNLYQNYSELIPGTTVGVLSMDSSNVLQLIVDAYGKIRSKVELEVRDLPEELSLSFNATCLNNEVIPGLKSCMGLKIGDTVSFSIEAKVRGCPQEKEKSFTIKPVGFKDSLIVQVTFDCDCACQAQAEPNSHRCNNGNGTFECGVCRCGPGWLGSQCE
αIIbβ3 on washed human platelets, sequence (P08514 32-887 limits assumed): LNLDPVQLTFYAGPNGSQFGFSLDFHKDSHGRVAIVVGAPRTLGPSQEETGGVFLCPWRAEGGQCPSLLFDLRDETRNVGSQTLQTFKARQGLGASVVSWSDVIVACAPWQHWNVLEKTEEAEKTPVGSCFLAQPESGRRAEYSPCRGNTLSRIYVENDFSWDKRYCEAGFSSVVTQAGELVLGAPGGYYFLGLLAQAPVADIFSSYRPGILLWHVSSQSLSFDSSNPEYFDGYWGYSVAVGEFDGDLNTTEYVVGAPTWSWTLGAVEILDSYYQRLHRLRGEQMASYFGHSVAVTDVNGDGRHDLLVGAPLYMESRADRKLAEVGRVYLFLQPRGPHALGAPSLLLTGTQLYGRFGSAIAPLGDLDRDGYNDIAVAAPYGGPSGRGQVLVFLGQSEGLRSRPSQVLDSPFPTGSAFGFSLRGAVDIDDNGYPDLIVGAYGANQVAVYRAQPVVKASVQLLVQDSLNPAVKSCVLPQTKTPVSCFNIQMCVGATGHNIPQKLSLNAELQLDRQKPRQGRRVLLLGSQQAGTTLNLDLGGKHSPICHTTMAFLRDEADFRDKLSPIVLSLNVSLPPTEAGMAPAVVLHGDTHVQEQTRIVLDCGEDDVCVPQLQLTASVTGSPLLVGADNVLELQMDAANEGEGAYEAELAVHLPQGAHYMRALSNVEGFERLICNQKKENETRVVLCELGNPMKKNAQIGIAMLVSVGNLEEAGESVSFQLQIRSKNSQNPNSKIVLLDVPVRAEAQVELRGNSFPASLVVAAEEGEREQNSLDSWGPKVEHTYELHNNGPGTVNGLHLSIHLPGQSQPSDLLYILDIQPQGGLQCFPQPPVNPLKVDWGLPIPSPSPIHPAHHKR
αIIbβ3 on washed human platelets, sequence (P08514 891-1039 partner limits assumed): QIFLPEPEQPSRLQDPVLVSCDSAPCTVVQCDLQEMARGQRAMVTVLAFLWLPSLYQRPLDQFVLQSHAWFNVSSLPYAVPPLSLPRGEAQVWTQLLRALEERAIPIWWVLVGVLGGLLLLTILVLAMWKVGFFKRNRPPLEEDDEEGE
αIIbβ3 on washed human platelets, sequence (P05106 27-788): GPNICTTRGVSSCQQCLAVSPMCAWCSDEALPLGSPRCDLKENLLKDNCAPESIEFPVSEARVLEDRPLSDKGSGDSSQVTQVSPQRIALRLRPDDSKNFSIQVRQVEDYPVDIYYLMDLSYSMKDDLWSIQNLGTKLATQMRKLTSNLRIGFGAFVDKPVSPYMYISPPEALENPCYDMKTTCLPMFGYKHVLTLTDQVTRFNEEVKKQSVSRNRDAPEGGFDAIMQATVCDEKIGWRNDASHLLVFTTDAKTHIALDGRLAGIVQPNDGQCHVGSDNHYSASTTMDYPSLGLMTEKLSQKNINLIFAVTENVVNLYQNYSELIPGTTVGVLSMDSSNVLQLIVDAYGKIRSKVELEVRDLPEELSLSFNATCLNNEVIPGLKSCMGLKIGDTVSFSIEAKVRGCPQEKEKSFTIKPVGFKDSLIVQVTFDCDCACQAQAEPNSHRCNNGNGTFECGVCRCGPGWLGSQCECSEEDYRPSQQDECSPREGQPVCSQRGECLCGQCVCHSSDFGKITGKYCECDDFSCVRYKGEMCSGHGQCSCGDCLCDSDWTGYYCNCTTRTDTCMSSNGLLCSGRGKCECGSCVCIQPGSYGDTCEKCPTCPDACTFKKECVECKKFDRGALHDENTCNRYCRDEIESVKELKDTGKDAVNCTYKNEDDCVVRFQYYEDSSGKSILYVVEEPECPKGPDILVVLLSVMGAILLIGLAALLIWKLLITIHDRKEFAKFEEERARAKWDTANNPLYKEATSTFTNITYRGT
αIIbβ3 WT, sequence (P08514 32-887 limits assumed): as the sequence (P08514 32-887 limits assumed) above
αIIbβ3 WT, sequence (P08514 891-1039 partner limits assumed): as the sequence (P08514 891-1039 partner limits assumed) above
αIIbβ3 WT, sequence (P05106 27-788): as the sequence (P05106 27-788) above
αIIbβ3_N305T, sequence (P08514 32-887 limits assumed): as the sequence (P08514 32-887 limits assumed) above
αIIbβ3_N305T, sequence (P08514 891-1039 partner limits assumed): as the sequence (P08514 891-1039 partner limits assumed) above
αIIbβ3_N305T, sequence (P05106 27-788 N331T): as the sequence (P05106 27-788) above, with N305T counted along it

## NCC(=O)Nc1cncc(-c2nn3c(=O)cc(N4CCNCC4)nc3s2)c1 [RUC-4]
[1]
  affinity for activated mutant (β3 N305T) compared with WT αIIbβ3: indistinguishable
αIIbβ3 WT
  LIBS (MBC319.4) epitope exposure: no effect on LIBS epitope expression
αIIbβ3_N305T
  LIBS (MBC319.4) epitope exposure: no effect on LIBS epitope expression
[2]; absence of thrombin
  LIBS epitope exposure (integrin extension) on washed platelets: no significant effect
[2]; after activation with thrombin 0.5 U/ml
  LIBS epitope exposure (integrin extension) on washed platelets: no effect on integrin extension
[3]
  inhibition of clot retraction: effective

## CCOCc1cc(OC)c(-c2ccc(C[C@H](NC(=O)c3c(F)cccc3F)C(=O)O)cc2)c(OC)c1 [firategrast]
[4]; highest dose ref Miller et al.
  gadolinium-enhanced lesions: significant decrease
[4]; lowest dose ref Miller et al.
  gadolinium-enhanced lesions: significant increase
[4]; middle dose ref Miller et al.
  gadolinium-enhanced lesions: lack of effect

## CCOC(=O)CCNC(=O)N[C@H]1CCN(c2ccc(C(=N)N)cc2)C1=O [orbofiban]
αIIbβ3
  platelet activation markers in treated patients: increased αIIbβ3 conformational change, antibody-stimulated thromboxane B2 production, and CD63 expression

## CCCCS(=O)(=O)N[C@@H](Cc1ccc(OCCCCC2CCNCC2)cc1)C(=O)O [tirofiban]
αIIbβ3 headpiece [5]; 1 mM Mg2+/1 mM Ca2+
  effect on αIIbβ3 headpiece opening in gel filtration: caused the headpiece to elute earlier in gel filtration
αIIbβ3 headpiece [5]; 2 mM Mn2+/0.2 mM Ca2+
  hydrodynamic radius of αIIbβ3 headpiece: ~ 5.36 nm
αIIbβ3 headpiece [6]
  effect on structure of closed αIIbβ3 headpiece in crystals: Ser-123 displaced water 1 to coordinate directly to the MIDAS metal ion
WT αIIbβ3
  decrease of affinity in 95% serum: 1.8 fold
αIIbβ3 WT
  LIBS (MBC319.4) epitope exposure: next strongest
[2]; absence of thrombin
  LIBS epitope exposure (integrin extension) on washed platelets: Stronger extension
[3]
  inhibition of clot retraction: effective

## fibronectin
α5β1
  higher affinity for the open than the closed conformation: 6,000 fold
